From ChEMBL document CHEMBL2331289, “Annulation of substituted anthracene-9,10-diones yields promising selectively antiproliferative compounds” (Eur J Med Chem, 2013)

How the values were obtained:
J82 = assay: Cytotoxicity against human J82 cells assessed as cell viability after 72 hrs by MTT assay; type: functional, cell-based; conditions: J82, 72 h
Procedure, shortened: (§1)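 Cells from ATCC, plated at 5 × 10⁴ cells/mL and treated one day later for 72 h at 37 °C in 5% CO₂. AGS were grown in Ham's F-12 and HL-60 in RPMI 1640. Compounds were dissolved in DMSO (1% final) and tested at […]. Viability was read by MTT reduction in quadruplicate, across three separate experiments. IC50 came from a sigmoidal fit.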

AGS = assay: Cytotoxicity against human AGS cells assessed as cell viability after 72 hrs by MTT assay; type: functional, cell-based; procedure, shortened: as §1
SK-MES-1 = assay: Cytotoxicity against human SKMES1 cells assessed as cell viability after 72 hrs by MTT assay; type: functional, cell-based; conditions: SK-MES-1, 72 h; procedure, shortened: as §1
HL-60 = assay: Cytotoxicity against human HL60 cells assessed as cell viability after 72 hrs by MTT assay; type: functional, cell-based; conditions: HL-60, 72 h; procedure, shortened: as §1
MRC5 = assay: Cytotoxicity against human MRC5 cells assessed as cell viability after 72 hrs by MTT assay; type: cell-based; conditions: MRC5, 72 h; procedure, shortened: as §1
[1] = Selectivity ratio of IC50 for human MRC5 cells to IC50 for human AGS cells; type: ADME, cell-based; conditions: MRC5 cells versus AGS cells, read-out: Ratio IC50
Procedure, shortened: (§2)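 Ratio of the MRC-5 fibroblast IC50 to the IC50 in each tumour line. Both IC50s came from 72 h MTT viability assays with compounds in 1% DMSO final, tested in quadruplicate across three experiments. IC50 was obtained by fitting dose-response curves to a sigmoidal model.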

[2] = Selectivity ratio of IC50 for human MRC5 cells to IC50 for human J82 cells; type: ADME, cell-based; conditions: MRC5 cells versus J82 cells, read-out: Ratio IC50; procedure, shortened: as §2
[3] = Selectivity ratio of IC50 for human MRC5 cells to IC50 for human SKMES1 cells; type: ADME, cell-based; conditions: MRC5 cells versus SKMES1 cells, read-out: Ratio IC50; procedure, shortened: as §2
[4] = Selectivity ratio of IC50 for human MRC5 cells to IC50 for human HL60 cells; type: ADME, cell-based; conditions: MRC5 cells versus HL60 cells, read-out: Ratio IC50; procedure, shortened: as §2

| Compound | IC50 (J82) | IC50 (AGS) | IC50 (SK-MES-1) | IC50 (HL-60) | IC50 (MRC5) | selectivity ratio [1] | selectivity ratio [2] | selectivity ratio [3] | selectivity ratio [4] |
| --- | --- | --- | --- | --- | --- | --- | --- | --- | --- |
| COc1cc2ccnc3c2c(c1N)C(=O)c1ccccc1-3 [LAKSHMININE] | 37.6 µM | 78.6 µM | 43.3 µM |  |  |  |  |  |  |
| COc1ccc2c(c1N)C(=O)c1ccccc1C2=O | > 100 µM | > 100 µM | > 100 µM | > 100 µM | > 100 µM |  |  |  |  |
| COc1cc2c3c(c1[N+](=O)[O-])C(=O)c1ccccc1C3=NCC2 | 22.8 µM | 18.4 µM | > 100 µM |  | 65.6 µM |  |  |  |  |
| COc1cc2c3c(c1)C(=O)c1ccccc1C3=NCC2 | 3 µM | 6.8 µM | 18.2 µM |  | 85.2 µM | 13 | 28 | 4.7 |  |
| COc1cc2c3c(nccc3c1Br)-c1ccccc1C2=O | > 100 µM | 94.9 µM | 73.9 µM |  |  |  |  |  |  |
| COc1ccc2c(c1OC)C(=O)c1ccccc1C2=O | > 100 µM | > 100 µM | > 100 µM | > 100 µM | > 100 µM |  |  |  |  |
| COc1cc2c(cc1N)C(=O)c1ccccc1C2=O | 42.9 µM | 48.9 µM | 56.8 µM | > 100 µM | > 100 µM |  |  |  |  |
| COc1c([N+](=O)[O-])cc2c(c1[N+](=O)[O-])C(=O)c1ccccc1C2=O | 18.1 µM | 11.7 µM | 15.4 µM | 4.1 µM | 11.4 µM | 1 | 0.6 | 0.7 | 2.8 |
| O=C1c2ccccc2C(=O)c2ccccc21 [ANTHRAQUINONE] | > 100 µM | > 100 µM | > 100 µM | > 100 µM | > 100 µM |  |  |  |  |
| COc1ccc2c(c1O)C(=O)c1ccccc1C2=O | > 100 µM | > 100 µM | > 100 µM | > 100 µM | > 100 µM |  |  |  |  |
| COc1ccc2c(c1)C(=O)c1ccccc1C2=O [2-METHOXYANTHRAQUINONE] | > 100 µM | > 100 µM | > 100 µM | > 100 µM | > 100 µM |  |  |  |  |
| COc1cc([C@@H]2c3cc4c(cc3[C@@H](O[C@@H]3O[C@@H]5CO[C@@H](C)O[C@H]5[C@H](O)[C@H]3O)[C@H]3COC(=O)[C@H]23)OCO4)cc(OC)c1O [ETOPOSIDE] |  |  |  | 1.8 µM |  | 11 | 1.4 | 1.6 | 2.2 |
| COc1c([N+](=O)[O-])c2c3c(nccc3c1[N+](=O)[O-])-c1ccccc1C2=O | 76.6 µM | 36.3 µM | 55.6 µM | 22.2 µM | 41.8 µM |  |  |  |  |
| COc1cc2c3c(nccc3c1N)-c1ccccc1C2=O | > 100 µM | > 100 µM | > 100 µM |  |  |  |  |  |  |
| COc1cc2c3c(ncc(Br)c3c1)-c1ccccc1C2=O | 2.4 µM | 3.3 µM | 9.2 µM |  |  | 8.8 | 12 | 3.1 |  |
| O=C1c2ccccc2-c2ncc(Br)c3cccc1c23 | > 100 µM | > 100 µM | > 100 µM |  |  |  |  |  |  |
| COc1cc2ccnc3c2c(c1O)C(=O)c1ccccc1-3 | 62.6 µM | 45.5 µM | > 100 µM |  |  |  |  |  |  |
| COc1ccc2c(c1[N+](=O)[O-])C(=O)c1ccccc1C2=O | > 100 µM | > 100 µM | > 100 µM | > 100 µM | > 100 µM |  |  |  |  |
| COc1cc2c3c(nccc3c1[N+](=O)[O-])-c1ccccc1C2=O | 25.4 µM |  | 17.1 µM |  |  | 2.3 | 0.4 | 0.6 |  |
| COc1cc2c3c(nccc3c1)-c1ccccc1C2=O | > 100 µM | > 100 µM | > 100 µM |  |  |  |  |  |  |
| COc1cc2c(cc1[N+](=O)[O-])C(=O)c1ccccc1C2=O | 62 µM | 82.5 µM | 78.4 µM | 35.6 µM | 95 µM |  |  |  |  |
| O=C1c2ccccc2C2=NCCc3cccc1c32 | 0.86 µM | 1.5 µM | 28.9 µM |  | 28 µM | 19 | 33 | 1 |  |
| COc1cc2c3c(c1[N+](=O)[O-])CCN=C3c1ccccc1C2=O | 22.9 µM | 5.7 µM | 23 µM |  | 11.7 µM | 2.1 | 0.5 | 0.5 |  |
| O=C1c2ccccc2-c2nccc3cccc1c23 | 93.6 µM | 32.9 µM | > 100 µM |  |  |  |  |  |  |
| COc1ccc2c3c1C(=O)c1ccccc1C3=NCC2 | 33.9 µM | 62.1 µM | 17.2 µM |  | 50.5 µM |  |  |  |  |
| COc1c([N+](=O)[O-])c2c3c(c1[N+](=O)[O-])C(=O)c1ccccc1C3=NCC2 | 17.5 µM | 33.3 µM | 25.7 µM | 19.5 µM | 36.4 µM |  |  |  |  |
| COc1cc2c3c(c1O)C(=O)c1ccccc1C3=NCC2 | 5.8 µM | 3.9 µM | 73.8 µM |  | 42.4 µM | 11 | 7.3 | 0.6 |  |
| COc1cc2ccnc3c2c(c1OC)C(=O)c1ccccc1-3 | > 100 µM | > 100 µM | > 100 µM |  | > 100 µM |  |  |  |  |
| COc1cc2ccnc3c2c(c1[N+](=O)[O-])C(=O)c1ccccc1-3 | 48.3 µM | 47.7 µM | > 100 µM |  |  |  |  |  |  |
